Columns and labels:
Carbonic anhydrase 9 = Carbonic anhydrase 9 (Homo sapiens, UniProt Q16790); assay: Inhibition of human recombinant carbonic anhydrase 9 pre-incubated for 15 mins by stopped-flow CO2 hydration assay
Method in brief: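 Recombinant human enzyme, produced in-house. CO2 1.7–17 mM. Initial rates taken over 10-100 s from at least six traces, with the uncatalysed rate subtracted. Inhibitor diluted in water from 0.1 mM stock down to 0.01 nM, preincubated with enzyme at room temperature. Three determinations.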

Carbonic anhydrase 2 = Carbonic anhydrase 2 (Homo sapiens, UniProt P00918); assay: Inhibition of human recombinant carbonic anhydrase 2 pre-incubated for 15 mins by stopped-flow CO2 hydration assay

SMILES | Ki (Carbonic anhydrase 9) [nM] | Ki (Carbonic anhydrase 2) [nM]
COc1cccc(/C=C/C(=O)C[C@@H]2O[C@H](COC(C)=O)[C@@H](OC(C)=O)[C@H](OC(C)=O)[C@H]2OC(C)=O)c1 | 779 | –
COc1ccc(/C=C/C(=O)C[C@@H]2O[C@H](COC(C)=O)[C@@H](OC(C)=O)[C@H](OC(C)=O)[C@H]2OC(C)=O)cc1OC | 753 | –
COc1cccc(/C=C/C(=O)C[C@@H]2O[C@H](COC(C)=O)[C@H](OC(C)=O)[C@H](OC(C)=O)[C@H]2OC(C)=O)c1 | 93 | –
COc1ccc(/C=C/C(=O)C[C@@H]2O[C@H](COC(C)=O)[C@H](OC(C)=O)[C@H](OC(C)=O)[C@H]2OC(C)=O)cc1OC | 773 | –
COc1cccc(/C=C/C(=O)C[C@@H]2O[C@H](CO)[C@@H](O)[C@H](O)[C@H]2O)c1 | 615 | > 50000
COc1ccc2cc(/C=C/C(=O)C[C@@H]3O[C@H](CO)[C@@H](O)[C@H](O)[C@H]3O)ccc2c1 | 462 | > 50000
COc1cccc(/C=C/C(=O)C[C@@H]2O[C@H](CO)[C@H](O)[C@H](O)[C@H]2O)c1 | 3860 | > 50000
COc1ccc(/C=C/C(=O)C[C@@H]2O[C@H](CO)[C@H](O)[C@H](O)[C@H]2O)cc1OC | 936 | –
COc1ccc2cc(/C=C/C(=O)C[C@@H]3O[C@H](CO)[C@H](O)[C@H](O)[C@H]3O)ccc2c1 | 485 | > 50000
COc1ccc(/C=C/C(=O)C[C@@H]2O[C@H](CO)[C@@H](O)[C@H](O)[C@H]2O)cc1OC | 840 | –

Reference: ChEMBL document CHEMBL3352068 (Bioorg Med Chem, 2014)
